{"source": "ChEMBL document CHEMBL4130438", "about": "“6,7-Seco-ent-Kauranoids Derived from Oridonin as Potential Anticancer Agents” (J Nat Prod, 2017)", "key": {"Bel-7402 [1]": {"system": "Bel-7402", "assay": "Cytotoxicity against human Bel7402 cells assessed as decrease in cell viability after 24 hrs by LDH release assay", "format": "functional, cell-based", "in_short": "(§1)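 MCF-7 and Bel-7402 cells seeded at ~5 × 10^3 per well for 24 h, then exposed to compounds. LDH released into the medium measured with CytoTox-ONE reagent (10 min, ambient temperature) followed by stop solution. Fluorescence read at ex 560/em 590 nm.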"}, "MCF7 [2]": {"system": "MCF7", "assay": "Induction of apoptosis in human MCF7 cells assessed as late apoptotic cells at 0.50 uM after 24 hrs by Annexin-V FITC/propidium iodide staining based flow cytometry (reference value: 0.290%)", "format": "functional"}, "MCF7 [3]": {"system": "MCF7", "assay": "Induction of apoptosis in human MCF7 cells assessed as necrotic cells at 0.25 uM after 24 hrs by Annexin-V FITC/propidium iodide staining based flow cytometry (reference value: 0.610%)", "format": "functional"}, "MCF7 [4]": {"system": "MCF7", "assay": "Induction of apoptosis in human MCF7 cells assessed as early apoptotic cells at 1 uM after 24 hrs by Annexin-V FITC/propidium iodide staining based flow cytometry (reference value: 1.60%)", "format": "functional"}, "MCF7 [5]": {"system": "MCF7", "assay": "Cell cycle arrest in human MCF7 cells assessed as accumulation at G2/M phase at 0.50 uM after 48 hrs by propidium iodide staining based flow cytometry (reference value: 12.72%)", "format": "functional"}, "Homo sapiens": {"organism": "Homo sapiens", "assay": "Antiproliferative activity against human KB/CP4 cells after 48 hrs by MTT assay", "format": "functional, cell-based"}, "MCF7 [6]": {"system": "MCF7", "assay": "Induction of apoptosis in human MCF7 cells assessed as viable cells at 2 uM after 24 hrs by Annexin-V FITC/propidium iodide staining based flow cytometry (reference value: 97.5%)", "format": "functional", "settings": "MCF7, 24 h, read-out: Activity"}, "K562": {"system": "K562", "assay": "Antiproliferative activity against human K562 cells after 72 hrs by MTT assay", "format": "functional, cell-based", "settings": "K562, 72 h", "in_short": "(§2)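 Cells pre-incubated 24 h at 37 °C, 5% CO2 in 96-well plates, then exposed to a range of compound concentrations (DMSO ≤0.25%) for 72 h. Viable cells read by MTT colour at 570 nm. Performed in quadruplicate, repeated three times. IC50 reported as means ± SD, n = 3.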"}, "MCF7 [7]": {"system": "MCF7", "assay": "Induction of apoptosis in human MCF7 cells assessed as decrease in mitochondrial membrane potential measured after 36 hrs by JC-1 staining based fluorescence microscopy", "format": "functional, cell-based", "in_short": "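MCF-7 cells treated 36 h across a range of concentrations, then loaded with 10 μg/mL JC-1 for 30 min at 37 °C and washed in PBS. Monomer fluorescence read at ex 490/em 535 nm and aggregate fluorescence at ex 525/em 600 nm, by plate reader or fluorescence microscopy. Run in triplicate.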"}, "MCF7 [8]": {"system": "MCF7", "assay": "Induction of apoptosis in human MCF7 cells assessed as decrease in p53 expression level after 48 hrs by Western blot analysis", "format": "functional, cell-based", "in_short": "(§3)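 MCF-7 cells treated 48 h with 0, 0.5, 1.0, 2.0 or 4.0 μM, then lysed on ice. 20 μg protein per lane run on 8–12% SDS-PAGE and transferred to PVDF. Probed overnight at 4 °C for caspase-3, pro-caspase-3, Bax, Bcl-2, p-ERK and p53, with fluorescent secondary antibodies. Densities normalised to β-actin; three independent experiments.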"}, "Bel-7402 [9]": {"system": "Bel-7402", "assay": "Antiproliferative activity against human Bel7402 cells after 72 hrs by MTT assay", "format": "functional, cell-based", "settings": "Bel-7402, 72 h", "in_short": "as §2"}, "MCF7 [10]": {"system": "MCF7", "assay": "Cell cycle arrest in human MCF7 cells assessed as accumulation at S phase at 0.50 uM after 48 hrs by propidium iodide staining based flow cytometry (reference value: 17.01%)", "format": "functional"}, "MCF7 [11]": {"system": "MCF7", "assay": "Induction of apoptosis in human MCF7 cells assessed as increase in Bax expression level after 48 hrs by Western blot analysis", "format": "functional, cell-based"}, "MCF7 [12]": {"system": "MCF7", "assay": "Cell cycle arrest in human MCF7 cells assessed as accumulation at G2/M phase at 1 uM after 48 hrs by propidium iodide staining based flow cytometry (reference value: 12.72%)", "format": "functional"}, "MCF7 [13]": {"system": "MCF7", "assay": "Cell cycle arrest in human MCF7 cells assessed as accumulation at G2/M phase at 2 uM after 48 hrs by propidium iodide staining based flow cytometry (reference value: 12.72%)", "format": "functional"}, "MCF7 [14]": {"system": "MCF7", "assay": "Induction of apoptosis in human MCF7 cells assessed as early apoptotic cells at 0.25 uM after 24 hrs by Annexin-V FITC/propidium iodide staining based flow cytometry (reference value: 1.60%)", "format": "functional"}, "MCF7 [15]": {"system": "MCF7", "assay": "Induction of apoptosis in human MCF7 cells assessed as late apoptotic cells at 2 uM after 24 hrs by Annexin-V FITC/propidium iodide staining based flow cytometry (reference value: 0.290%)", "format": "functional"}, "MCF7 [16]": {"system": "MCF7", "assay": "Induction of apoptosis in human MCF7 cells assessed as late apoptotic cells at 0.25 uM after 24 hrs by Annexin-V FITC/propidium iodide staining based flow cytometry (reference value: 0.290%)", "format": "functional"}, "MCF7 [17]": {"system": "MCF7", "assay": "Cell cycle arrest in human MCF7 cells assessed as accumulation at S phase at 1 uM after 48 hrs by propidium iodide staining based flow cytometry (reference value: 17.01%)", "format": "functional"}, "MCF7 [18]": {"system": "MCF7", "assay": "Cytotoxicity against human MCF7 cells assessed as decrease in cell viability after 24 hrs by LDH release assay", "format": "functional, cell-based", "in_short": "as §1"}, "H22": {"system": "H22", "assay": "Antitumor activity against […] cells xenografted in ICR mouse assessed as decrease in tumor weight at 10 to 20 mg/kg, iv qd administered for 14 consecutive days measured every 2 days", "format": "functional, organism-based", "in_short": "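Male ICR mice, five weeks old, implanted s.c. in the right flank with 1 × 10^6 H22 cells. After 7 days, randomised into groups of eight. Given i.v. once daily for 14 days, 10 or 20 mg/kg in 10% DMF/2% poloxamer/88% saline; negative controls received 0.9% saline i.v., positive control 20 mg/kg oridonin. Body weight and tumour volume (L × W²/2) recorded every 2 days. Tumours excised and weighed at sacrifice; inhibition (%) = (1 − treated/control mean tumour weight) × 100.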"}, "MCF7 [19]": {"system": "MCF7", "assay": "Induction of apoptosis in human MCF7 cells assessed as increase in caspase 3 expression level after 48 hrs by Western blot analysis", "format": "functional, cell-based"}, "MCF7 [20]": {"system": "MCF7", "assay": "Cell cycle arrest in human MCF7 cells assessed as accumulation at G1 phase at 0.25 uM after 48 hrs by propidium iodide staining based flow cytometry (reference value: 70.27%)", "format": "functional"}, "MCF7 [21]": {"system": "MCF7", "assay": "Cell cycle arrest in human MCF7 cells assessed as accumulation at G1 phase at 0.50 uM after 48 hrs by propidium iodide staining based flow cytometry (reference value: 70.27%)", "format": "functional"}, "MCF7 [22]": {"system": "MCF7", "assay": "Induction of apoptosis in human MCF7 cells assessed as necrotic cells at 0.50 uM after 24 hrs by Annexin-V FITC/propidium iodide staining based flow cytometry (reference value: 0.610%)", "format": "functional"}, "MCF7 [23]": {"system": "MCF7", "assay": "Induction of apoptosis in human MCF7 cells assessed as viable cells at 0.50 uM after 24 hrs by Annexin-V FITC/propidium iodide staining based flow cytometry (reference value: 97.5%)", "format": "functional", "settings": "MCF7, 24 h, read-out: Activity"}, "MCF7 [24]": {"system": "MCF7", "assay": "Induction of apoptosis in human MCF7 cells after 24 hrs by Annexin-V FITC/propidium iodide staining based flow cytometry", "format": "functional, cell-based"}, "MCF7 [25]": {"system": "MCF7", "assay": "Cell cycle arrest in human MCF7 cells assessed as accumulation at G2/M phase at 0.25 uM after 48 hrs by propidium iodide staining based flow cytometry (reference value: 12.72%)", "format": "functional"}, "MCF7 [26]": {"system": "MCF7", "assay": "Induction of apoptosis in human MCF7 cells assessed as decrease in Bcl2 expression level after 48 hrs by Western blot analysis", "format": "functional, cell-based", "in_short": "as §3"}}, "note": "Activity calls are given as the source filed them. No cut-off for these calls is given here.", "data": [{"molecule": "C=C1C(=O)[C@@]23C(=O)OC[C@]4(C=CCC(C)(C)[C@H]4C=O)[C@@H]2CC[C@@H]1[C@H]3OC(=O)c1ccc(F)cc1", "values": [{"measurement": "Activity", "setting": "Bel-7402 [1]", "value": "inactive"}, {"measurement": "Activity", "setting": "MCF7 [2]", "value": 7.68, "unit": "%"}, {"measurement": "Activity", "setting": "MCF7 [3]", "value": 0.649, "unit": "%"}, {"measurement": "Activity", "setting": "MCF7 [4]", "value": 10.2, "unit": "%"}, {"measurement": "Activity", "setting": "MCF7 [5]", "value": 19.47, "unit": "%"}, {"measurement": "Activity", "setting": "Homo sapiens", "value": "Active"}, {"measurement": "viability at 2 µM", "setting": "MCF7 [6]", "value": 58.6, "unit": "%"}, {"measurement": "IC50", "setting": "K562", "value": 0.69, "unit": "µM"}, {"measurement": "Activity", "setting": "MCF7 [7]", "value": "Dose-dependent effect"}, {"measurement": "Activity", "setting": "MCF7 [8]", "value": "Dose-dependent effect"}, {"measurement": "IC50", "setting": "Bel-7402 [9]", "value": 1.8, "unit": "µM"}, {"measurement": "Activity", "setting": "MCF7 [10]", "value": 15.71, "unit": "%"}, {"measurement": "Activity", "setting": "MCF7 [11]", "value": "Dose-dependent effect"}, {"measurement": "Activity", "setting": "MCF7 [12]", "value": 21.23, "unit": "%"}, {"measurement": "Activity", "setting": "MCF7 [13]", "value": 24.8, "unit": "%"}, {"measurement": "Activity", "setting": "MCF7 [14]", "value": 6.67, "unit": "%"}, {"measurement": "Activity", "setting": "MCF7 [15]", "value": 24.7, "unit": "%"}, {"measurement": "Activity", "setting": "MCF7 [16]", "value": 5.51, "unit": "%"}, {"measurement": "Activity", "setting": "MCF7 [17]", "value": 15.43, "unit": "%"}, {"measurement": "Activity", "setting": "MCF7 [18]", "value": "inactive"}, {"measurement": "Activity", "setting": "H22", "value": "Active"}, {"measurement": "Activity", "setting": "MCF7 [19]", "value": "Dose-dependent effect"}, {"measurement": "Activity", "setting": "MCF7 [20]", "value": 67.64, "unit": "%"}, {"measurement": "Activity", "setting": "MCF7 [21]", "value": 64.82, "unit": "%"}, {"measurement": "Activity", "setting": "MCF7 [22]", "value": 0.901, "unit": "%"}, {"measurement": "viability at 0.5 µM", "setting": "MCF7 [23]", "value": 81.7, "unit": "%"}, {"measurement": "Activity", "setting": "MCF7 [24]", "value": "Dose-dependent effect"}, {"measurement": "Activity", "setting": "MCF7 [25]", "value": 14.06, "unit": "%"}, {"measurement": "Activity", "setting": "MCF7 [26]", "value": "Dose-dependent effect"}]}]}
